In publication PMC11522000 (Nature Microbiology, 2024):
Values after ≈ are worked out from the molar mass of the structure shown. Values joined by “and” are separate entries in the source; they are usually repeats but may differ in a detail not shown here. Equal values may be shown once. “Also recorded” adds a separate entry of the source. Read-outs that look alike come from different tables or passages of the source.

How the values were obtained:
hERG potassium channel = hERG potassium channel (Homo sapiens, UniProt Q12809); test: hERG Q-Patch; assay type: cell-based
Chain of hERG potassium channel (Q12809 whole entry): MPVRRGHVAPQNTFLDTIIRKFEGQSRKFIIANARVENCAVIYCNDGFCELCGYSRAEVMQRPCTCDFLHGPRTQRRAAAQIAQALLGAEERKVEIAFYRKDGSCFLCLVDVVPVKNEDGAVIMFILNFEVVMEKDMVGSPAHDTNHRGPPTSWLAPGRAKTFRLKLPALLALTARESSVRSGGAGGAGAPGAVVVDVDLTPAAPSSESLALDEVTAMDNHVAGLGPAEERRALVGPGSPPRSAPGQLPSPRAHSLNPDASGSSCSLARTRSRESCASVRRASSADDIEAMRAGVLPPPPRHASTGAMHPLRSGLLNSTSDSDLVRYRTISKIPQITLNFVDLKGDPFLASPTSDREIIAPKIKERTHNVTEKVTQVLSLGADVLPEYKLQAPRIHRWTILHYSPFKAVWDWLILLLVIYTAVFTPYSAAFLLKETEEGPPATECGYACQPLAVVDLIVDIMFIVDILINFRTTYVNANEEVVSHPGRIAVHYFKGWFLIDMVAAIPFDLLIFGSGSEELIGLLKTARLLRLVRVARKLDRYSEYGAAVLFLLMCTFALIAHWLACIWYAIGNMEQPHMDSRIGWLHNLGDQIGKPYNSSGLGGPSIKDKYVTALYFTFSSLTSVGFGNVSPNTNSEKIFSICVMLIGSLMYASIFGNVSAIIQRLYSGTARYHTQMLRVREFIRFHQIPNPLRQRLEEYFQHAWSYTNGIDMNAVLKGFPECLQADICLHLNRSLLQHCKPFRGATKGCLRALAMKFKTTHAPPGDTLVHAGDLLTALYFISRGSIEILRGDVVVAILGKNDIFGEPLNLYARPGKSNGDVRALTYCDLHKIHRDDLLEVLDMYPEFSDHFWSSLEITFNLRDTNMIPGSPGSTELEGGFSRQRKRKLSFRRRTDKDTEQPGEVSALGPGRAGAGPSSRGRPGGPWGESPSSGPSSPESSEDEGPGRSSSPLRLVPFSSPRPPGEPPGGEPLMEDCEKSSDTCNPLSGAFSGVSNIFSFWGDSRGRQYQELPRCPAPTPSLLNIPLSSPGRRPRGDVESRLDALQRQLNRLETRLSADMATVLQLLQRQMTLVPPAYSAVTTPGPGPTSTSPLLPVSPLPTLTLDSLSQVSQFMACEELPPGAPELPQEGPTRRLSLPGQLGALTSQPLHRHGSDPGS
Summary of the method: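 hERG potassium current was recorded at near-physiological temperature in stably transfected mammalian cells expressing hERG. The test compound was applied as a 4-point dose response spanning 1–30.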

3T3 fibroblast cells = test: In vitro 3T3 NRU phototoxicity test; assay type: cell-based
Summary of the method: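 This followed OECD 432. 3T3 fibroblasts in 96-well plates were exposed to a concentration range of test compound, up to its solubility limit in HBSS, and viability was read by neutral red uptake.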

CYP2C9 = CYP2C9 (Homo sapiens, UniProt P11712); test: CYP450 reversible inhibition; assay type: in vitro ADME
Chain of CYP2C9 (P11712 whole entry): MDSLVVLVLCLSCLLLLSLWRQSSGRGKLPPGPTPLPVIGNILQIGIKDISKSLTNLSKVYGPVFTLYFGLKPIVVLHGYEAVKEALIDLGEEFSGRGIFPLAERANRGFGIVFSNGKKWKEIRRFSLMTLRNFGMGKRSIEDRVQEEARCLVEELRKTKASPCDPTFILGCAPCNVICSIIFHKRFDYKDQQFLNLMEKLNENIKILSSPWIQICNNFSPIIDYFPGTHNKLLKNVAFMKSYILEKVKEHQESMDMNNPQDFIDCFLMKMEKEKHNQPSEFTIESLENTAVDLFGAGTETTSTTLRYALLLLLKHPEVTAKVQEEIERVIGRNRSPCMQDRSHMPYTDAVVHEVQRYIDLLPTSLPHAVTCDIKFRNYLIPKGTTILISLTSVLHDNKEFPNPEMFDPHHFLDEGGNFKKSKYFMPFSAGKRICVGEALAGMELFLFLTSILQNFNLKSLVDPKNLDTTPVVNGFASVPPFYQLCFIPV

[1] = Liver microsomes metabolic stability; assay type: in vitro ADME; settings: mouse
Summary of the method: (§1)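 Test compound was incubated with liver microsomes or hepatocytes of each species, and parent depletion was quantified by LC-MS/MS. From this, in vitro half-life and intrinsic clearance were derived, along with predicted metabolic clearance and hepatic extraction ratio.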

Plasma protein binding = assay type: in vitro ADME; settings: human
[2] = Hepatocytes metabolic stability; assay type: in vitro ADME; settings: mouse; for half-life / hepatocyte CLint: hepatocytes
Summary of the method: as §1

[3] = Systemic exposure in the mouse efficacy studies; assay type: in vivo
[4] = tested on: Salmonella typhimurium strains TA98 and TA100; test: Mini-Ames
Summary of the method: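 Histidine-auxotrophic S. typhimurium TA98 and TA100 were exposed to test compound with and without rat liver S9.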

CpPI(4)K::Y705A:Y907A = test: PI; assay type: biochemical, C. parvum
Summary of the method: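 Enzyme was pre-incubated with compound for 5 min at room temperature. The reaction was started with substrate mix at twice final strength (PI, ATP, Tris-HCl pH 7.5, DTT, 0.05% Triton X-100, MnCl2) and run 50 min at room temperature. ADP was measured by ADP-Glo luminescence. IC50s came from in-plate duplicate 10-point 3-fold dilutions, with DMSO and reference-inhibitor controls. The C. parvum enzymes (wild type and mutants) were full-length proteins expressed from baculovirus in Sf21 cells.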

Plasma stability [5] = assay type: in vitro ADME; settings: rat
Summary of the method: (§2)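 Test compound was added to plasma and incubated at 37 °C in a shaking water bath, with samples taken at sequential timepoints. Samples were quenched with ice-cold acetonitrile and analysed by LC-MS/MS, and half-life was calculated from the depletion rate.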

C. hominis = test: Cytopathic effect; assay type: cell-based, Cryptosporidium hominis; settings: HCT-8, 48 h, read-out: Ch CPE EC50
Summary of the method: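 HCT-8 cells were grown at 37 °C, 5% CO2 in RPMI-1640 with 10% heat-inactivated FBS. Oocysts were excysted in 10 mM HCl/HBSS for 10 min at 37 °C, then in 2 mM sodium taurocholate in L-15/UltraCULTURE medium for 5 min. Infected cells were seeded onto pre-spotted compound (10-point, 3-fold dilution; DMSO and reference-inhibitor controls) and incubated 48 h. Cells were then lysed for a viability read-out, and concentration-response curves were fitted.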

CYP3A4 = CYP3A4 (Homo sapiens, UniProt P08684); test: CYP450 reversible inhibition; assay type: in vitro ADME
Chain of CYP3A4 (P08684 whole entry): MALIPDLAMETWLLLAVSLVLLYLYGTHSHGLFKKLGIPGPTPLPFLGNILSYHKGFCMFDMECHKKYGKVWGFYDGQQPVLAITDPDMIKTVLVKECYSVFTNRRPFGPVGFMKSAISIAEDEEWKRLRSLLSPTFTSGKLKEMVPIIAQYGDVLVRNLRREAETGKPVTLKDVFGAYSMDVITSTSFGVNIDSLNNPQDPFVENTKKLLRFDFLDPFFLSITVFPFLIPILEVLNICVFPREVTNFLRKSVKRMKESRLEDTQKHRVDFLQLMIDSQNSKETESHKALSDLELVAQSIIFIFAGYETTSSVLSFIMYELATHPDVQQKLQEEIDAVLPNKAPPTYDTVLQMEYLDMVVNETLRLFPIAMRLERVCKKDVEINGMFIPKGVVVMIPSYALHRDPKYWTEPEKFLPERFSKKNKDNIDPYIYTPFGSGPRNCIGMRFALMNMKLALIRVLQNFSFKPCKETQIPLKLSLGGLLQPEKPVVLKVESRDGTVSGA

hNav1.5 = hNav1.5 (Homo sapiens, UniProt Q14524); test: Patch clamp Nav1.5 Quattro; assay type: cell-based
Chain of hNav1.5 (Q14524 whole entry): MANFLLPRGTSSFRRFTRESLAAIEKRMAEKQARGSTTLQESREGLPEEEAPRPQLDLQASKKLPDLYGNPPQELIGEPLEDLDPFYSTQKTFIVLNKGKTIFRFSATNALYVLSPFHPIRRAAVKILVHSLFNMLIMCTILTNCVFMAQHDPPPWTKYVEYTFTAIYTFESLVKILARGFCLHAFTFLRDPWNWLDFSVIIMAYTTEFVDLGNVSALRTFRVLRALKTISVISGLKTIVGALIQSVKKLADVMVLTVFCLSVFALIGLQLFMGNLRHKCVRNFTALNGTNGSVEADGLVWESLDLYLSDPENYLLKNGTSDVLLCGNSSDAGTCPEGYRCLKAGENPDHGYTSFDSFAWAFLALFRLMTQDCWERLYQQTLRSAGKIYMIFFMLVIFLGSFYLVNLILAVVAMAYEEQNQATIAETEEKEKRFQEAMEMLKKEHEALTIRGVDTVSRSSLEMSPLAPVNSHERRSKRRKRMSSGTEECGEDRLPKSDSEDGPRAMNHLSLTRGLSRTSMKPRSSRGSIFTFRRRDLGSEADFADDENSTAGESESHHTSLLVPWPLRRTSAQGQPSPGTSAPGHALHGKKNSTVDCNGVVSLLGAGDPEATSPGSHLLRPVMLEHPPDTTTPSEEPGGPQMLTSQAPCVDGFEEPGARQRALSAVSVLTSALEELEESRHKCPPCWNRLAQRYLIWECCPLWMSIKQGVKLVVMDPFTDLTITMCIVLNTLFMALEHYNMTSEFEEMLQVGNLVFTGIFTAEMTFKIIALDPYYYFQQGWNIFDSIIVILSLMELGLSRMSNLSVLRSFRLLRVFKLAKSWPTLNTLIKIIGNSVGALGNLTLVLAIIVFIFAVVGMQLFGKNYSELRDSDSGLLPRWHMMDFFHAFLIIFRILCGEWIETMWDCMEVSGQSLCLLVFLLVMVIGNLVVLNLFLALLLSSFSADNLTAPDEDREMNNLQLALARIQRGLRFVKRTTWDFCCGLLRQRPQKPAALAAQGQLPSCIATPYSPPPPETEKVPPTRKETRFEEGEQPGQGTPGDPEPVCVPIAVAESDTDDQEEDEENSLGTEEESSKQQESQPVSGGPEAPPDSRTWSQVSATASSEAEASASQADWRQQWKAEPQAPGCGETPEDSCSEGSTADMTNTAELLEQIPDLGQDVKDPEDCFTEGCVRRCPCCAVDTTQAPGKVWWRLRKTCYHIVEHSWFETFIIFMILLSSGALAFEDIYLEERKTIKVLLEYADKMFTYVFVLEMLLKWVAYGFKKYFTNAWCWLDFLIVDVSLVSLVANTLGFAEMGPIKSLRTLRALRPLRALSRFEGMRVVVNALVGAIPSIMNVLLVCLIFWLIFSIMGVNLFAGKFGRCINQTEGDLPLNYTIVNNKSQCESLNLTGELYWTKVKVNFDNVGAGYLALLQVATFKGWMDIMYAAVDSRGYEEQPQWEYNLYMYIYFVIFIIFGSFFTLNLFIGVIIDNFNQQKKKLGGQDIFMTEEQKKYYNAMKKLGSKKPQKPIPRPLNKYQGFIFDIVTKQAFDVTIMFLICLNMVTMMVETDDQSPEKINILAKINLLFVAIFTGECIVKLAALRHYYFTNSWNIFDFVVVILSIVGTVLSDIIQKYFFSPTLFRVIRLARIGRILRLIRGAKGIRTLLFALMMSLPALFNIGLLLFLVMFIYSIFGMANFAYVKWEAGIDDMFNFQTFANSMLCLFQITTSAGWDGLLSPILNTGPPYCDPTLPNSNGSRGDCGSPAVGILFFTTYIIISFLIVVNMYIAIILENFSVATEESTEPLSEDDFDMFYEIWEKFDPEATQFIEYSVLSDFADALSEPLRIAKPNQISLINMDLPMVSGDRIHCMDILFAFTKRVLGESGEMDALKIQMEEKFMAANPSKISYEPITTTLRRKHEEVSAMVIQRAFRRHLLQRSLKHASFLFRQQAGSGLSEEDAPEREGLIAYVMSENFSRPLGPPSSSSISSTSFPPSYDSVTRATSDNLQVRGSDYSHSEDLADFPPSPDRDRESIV
Summary of the method: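 Each channel was stably expressed in HEK293 cells and tested by patch clamp with a 7-point concentration-response.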

[6] = Liver microsomes metabolic stability; assay type: in vitro ADME; settings: dog
Summary of the method: as §1

PAMPA = assay type: in vitro ADME
C. parvum = test: Mouse efficacy study; assay type: in vivo, C57BL/6 IFN-γ-knockout mice; settings: for log reduction in oocyst shedding / log reduction in faecal oocyst shedding: IFN-γ KO mouse, 5 days; for log reduction in faecal oocyst shedding: 10 mg kg^−1 oral
rat reticulocytes = test: In vivo rat peripheral blood micronucleus assay
Summary of the method: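 Peripheral blood was taken on days 3 and 15, in randomized order, from animals in the 2-week rat toxicology study. Micronucleated reticulocytes were counted by flow cytometry.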

CYP3A4 / 1A2 / 2B6 = CYP3A4 / 1A2 / 2B6 hepatocyte induction assay; assay type: in vitro ADME
[7] = Hepatocytes metabolic stability; assay type: in vitro ADME; settings: dog
Summary of the method: as §1

[8] = Liver microsomes metabolic stability; assay type: in vitro ADME; settings: rat
Summary of the method: as §1

HsPI(4)K = HsPI(4)K (Homo sapiens, UniProt Q9UBF8); test: PI; assay type: biochemical; settings: for IC50: HsPI(4)K IC50, 3 μM ATP
Chain of HsPI(4)K (Q9UBF8 523-816 limits assumed): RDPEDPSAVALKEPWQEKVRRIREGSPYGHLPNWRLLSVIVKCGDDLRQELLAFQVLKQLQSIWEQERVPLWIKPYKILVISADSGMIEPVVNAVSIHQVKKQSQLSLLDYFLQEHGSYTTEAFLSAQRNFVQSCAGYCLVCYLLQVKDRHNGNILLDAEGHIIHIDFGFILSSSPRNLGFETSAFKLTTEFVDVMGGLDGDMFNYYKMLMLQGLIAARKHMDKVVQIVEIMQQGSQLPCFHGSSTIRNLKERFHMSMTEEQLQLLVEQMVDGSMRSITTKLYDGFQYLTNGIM

Plasma stability [9] = assay type: in vitro ADME; settings: human
Summary of the method: as §2

P-glycoprotein (MDR1) = test: MDCK MDR1 permeability and efflux; assay type: in vitro ADME; settings: dog
[10] = tested on: human peripheral blood lymphocytes; test: In vitro human lymphocyte; assay type: cell-based; settings: EDI048: near cytotoxic concentrations
Summary of the method: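 Lymphocytes came from pooled blood of two donors. The assay was run under GLP and OECD guidelines, and micronuclei were scored on slides by fluorescence microscopy.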

[11] = High-throughput equilibrium solubility; assay type: physicochemical; settings: thermodynamic from solid
Summary of the method: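 Equilibrium solubility was measured by a miniaturized shake-flask method with HPLC quantification.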

[12] = Stability in intestinal S9 fraction; assay type: in vitro ADME; settings: mouse
Summary of the method: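 Test compound added to intestinal S9 fraction of each species to start the reaction. Incubated in a shaking water bath at 37 °C, with samples taken at sequential timepoints. Samples quenched with ice-cold acetonitrile and analysed by LC-MS/MS. Half-life calculated from the rate of parent compound depletion.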

CNC(=O)c1ccc(-c2cnn3ccc(C(=O)N(C)c4ccc(Cl)c(C(=O)OC)c4)cc23)cc1 [EDI048, methyl 2-chloro-5-(N-methyl-3-(4-(methylcarbamoyl)phenyl)pyrazolo[1,5-a]pyridine-5-carboxamido)benzoate]
IC50 (hERG potassium channel): 8.3 µM | Phototoxicity (3T3 fibroblast cells): Negative | Phototoxicity PIF value (3T3 fibroblast cells): 1.8 | IC50 (CYP2C9): 2.51 µM | Microsomal ER [1]: 93% | microsomal CLint ([1]; liver microsomes): > 700 µL/min/mg | fraction unbound (Plasma protein binding; plasma): 0.045 | Hepatocytes ER [2]: 93% | half-life [2]: 0.0467 h | hepatocyte CLint [2]: > 250 µL/min/1e6 cells | systemic exposure ([3]; mouse, oral 1 and 3 mg kg^−1): no detectable EDI048 systemic exposure | Mini-AMES [4]: Negative | loss of potency against CpPI(4)K::Y705A:Y907A mutant compared with wild-type (CpPI(4)K::Y705A:Y907A): 35–200 × | half-life (Plasma stability [5]): 0.193 h | EC50 (C. hominis; Cryptosporidium hominis): 0.05 ± 0.001 µM | IC50 (CYP3A4): 10.5 µM | IC50 (hNav1.5): > 50 µM | Microsomal ER [6]: 94% | microsomal CLint ([6]; liver microsomes): 271 µL/min/mg | PAMPA (% calc fraction absorbed) (PAMPA): 97% | log reduction in oocyst shedding (C. parvum; 1 mg kg^−1 oral once daily): 0.3 log | log reduction in oocyst shedding (C. parvum; 3 mg kg^−1 oral once daily): 1.1 log | log reduction in faecal oocyst shedding (C. parvum): > 3 log and 3.1 log | In vivo rat reticulocytes MN induction (rat reticulocytes): Negative | CYP3A4 / 1A2 / 2B6 hepatocyte induction assay (CYP3A4 / 1A2 / 2B6): Non-inducer | Hepatocytes ER [7]: 83% | hepatocyte CLint ([7]; hepatocytes): 28.5 µL/min/1e6 cells | Microsomal ER [8]: 96% | microsomal CLint ([8]; liver microsomes): > 700 µL/min/mg | selectivity for Cryptosporidium PI(4)K over HsPI(4)K (HsPI(4)K): > 300 fold and 300 fold | IC50 (HsPI(4)K): 1.03 ± 0.47 µM | Plasma T1/2 (Plasma stability [9]): > 2 h | half-life (Plasma stability [9]; Plasma T1/2, human plasma): > 4 h | Papp A→B (P-glycoprotein (MDR1); MDCK-MDR1): 7.92 ×10⁻⁶ cm/s | efflux ratio (P-glycoprotein (MDR1); MDCK-MDR1): 1.62 | Papp B→A (P-glycoprotein (MDR1); MDCK-MDR1, Permeability B–A, MDCK MDR1, basolateral to apical): 12.9 ×10⁻⁶ cm/s | In vitro Human lymphocyte MN induction [10]: Positive^d | solubility ([11]; FaSSIF, Solubility FaSSIF): 198 µM (≈ 94.4 µg/mL) | solubility ([11]; pH 6.8, aqueous buffer, Solubility pH 6.8, pH 6.8): 54 µM (≈ 25.8 µg/mL) | half-life [12]: 0.75 h

CN(C(=O)c1ccn2ncc(-c3ccc(C(N)=O)cc3)c2c1)c1ccc(C#N)cn1 [KDU731, 3–(4-carbamoylphenyl)-N-(5-cyanopyridin-2-yl)-N-methylpyrazolo [1,5-a]pyridine-5-carboxamide, reference compound]
IC50 (hERG potassium channel): 23 µM | Phototoxicity (3T3 fibroblast cells): Negative | Phototoxicity PIF value (3T3 fibroblast cells): 3.1 | IC50 (CYP2C9): > 4.8 µM | Microsomal ER [1]: 48% | microsomal CLint [1]: 50 µL/min/mg | % Plasma protein binding (Plasma protein binding): 79.1% | Hepatocytes ER [2]: 18% | half-life [2]: > 2.92 h | hepatocyte CLint [2]: < 4 µL/min/1e6 cells | AUC (time 0 to last timepoint) ([3]; mouse efficacy study, 10 mg kg^−1 oral): 2,982 nM h | Mini-AMES [4]: Negative | loss of potency against CpPI(4)K::Y705A:Y907A mutant compared with wild-type (CpPI(4)K::Y705A:Y907A): 35–200 × | half-life (Plasma stability [5]): > 2 h | EC50 (C. hominis; C. hominis): 0.13 µM | IC50 (CYP3A4): > 50 µM | IC50 (hNav1.5): > 50 µM | Microsomal ER [6]: 67% | microsomal CLint [6]: 36 µL/min/mg | PAMPA (% calc fraction absorbed) (PAMPA): 34.7% | log reduction in faecal oocyst shedding (C. parvum): ~ 3 log | effect of intravenous injection on parasite load (C. parvum; i.v. 1 mg kg^−1, exposure similar to oral): negligible effects on the parasite load | In vivo rat reticulocytes MN induction (rat reticulocytes): induce micronuclei; also recorded: Positive | CYP3A4 / 1A2 / 2B6 hepatocyte induction assay (CYP3A4 / 1A2 / 2B6): Non-inducer | Hepatocytes ER [7]: 10% | Microsomal ER [8]: 47% | microsomal CLint [8]: 29 µL/min/mg | IC50 (HsPI(4)K): 1.93 ± 1.08 µM | half-life (Plasma stability [9]): > 2 h | Papp A→B (P-glycoprotein (MDR1); MDCK-MDR1): 1.95 ×10⁻⁶ cm/s | Papp B→A (P-glycoprotein (MDR1); MDCK-MDR1): 15.5 ×10⁻⁶ cm/s | efflux ratio (P-glycoprotein (MDR1); MDCK-MDR1): 7.93 | In vitro Human lymphocyte MN induction [10]: induce micronuclei; also recorded: Positive | solubility ([11]; FaSSIF): 48 µM (≈ 19 µg/mL) | solubility ([11]; pH 6.8, aqueous buffer): 19 µM (≈ 7.53 µg/mL) | half-life [12]: > 4 h
